Activity calls are given as the source filed them. The rule behind the calls is not given here.
How the values were obtained:
[1] = test system: Human immunodeficiency virus 1; experiment: Antiviral activity against HIV1 NL4-3 infected in GFP-positive human CEM cells expressing CD4+,CXCR4 and CCR5 at 2 uM after 3 days by flow cytometric analysis; type: functional, organism-based; conditions: CCRF-CEM
Summary of the method: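 Library screen of HIV-1 spread in CEM-GXR cells cocultured with 1% HIV-1NL4-3-infected (GFP+) cells. Cells were grown in RPMI-1640 with 10% FCS and penicillin-streptomycin, and selected with G418 and hygromycin B during propagation. Compound at final 2 μM in DMSO was added right after inoculation. Infection was read by flow cytometry of GFP.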

[2] = test system: Human immunodeficiency virus 1; experiment: Antiviral activity against subtype A R5 tropic HIV1 97USSN54 infected in GFP-positive human CEM cells expressing CD4+,CXCR4 and CCR5 after 3 days; type: functional, organism-based; conditions: Human immunodeficiency virus 1, 97USSN54, CCRF-CEM, 72 h
Summary of the method: (§1)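 Infected CEM-GXR GFP-reporter cells were exposed to increasing compound concentrations. GFP-positive cells were measured by flow cytometry 3 days after infection. EC50 came from nonlinear regression of the inhibition curves. Mean of three independent determinations.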

[3] = test system: Human immunodeficiency virus 1; experiment: Antiviral activity against subtype B X4 tropic HIV1 3B infected in GFP-positive human CEM cells expressing CD4+,CXCR4 and CCR5 after 3 days; type: functional, organism-based; conditions: Human immunodeficiency virus 1, 3B, CCRF-CEM, 72 h; summary of the method: as §1
[4] = Cytotoxicity against GFP-positive human CEM cells expressing CD4+,CXCR4 and CCR5 assessed as cell viability at 100 uM after 24 hrs by Guava viacount assay (reference value: 98%); type: cell-based, CCRF-CEM; conditions: read-out: Activity
Summary of the method: (§2)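 For viability, CEM-GXR cells were incubated 24 h with compound at 0.5–100 μM. Guava ViaCount flow assay used DNA-binding dye permeability plus forward scatter to exclude nuclei and debris. Values are % viable cells (±SEM, three independent experiments), and CC50 is the concentration killing 50% of host cells.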

[5] = test system: Human immunodeficiency virus 1; experiment: Antiviral activity against […]-resistance HIV1 E00443 harboring reverse transcriptase D67N/K70R/Y115F/Q151M/M184V/K219Q mutant infected in GFP-positive human CEM cells expressing CD4+,CXCR4 and CCR5 after 3 days; type: functional, organism-based; conditions: Human immunodeficiency virus 1, E00443, CCRF-CEM, 72 h
[6] = test system: Human immunodeficiency virus 1; experiment: Antiviral activity against PI-resistant HIV1 isolate 2948 harboring protease G48V/L90M mutant infected in GFP-positive human CEM cells expressing CD4+,CXCR4 and CCR5 after 3 days; type: functional, organism-based; conditions: Human immunodeficiency virus 1, isolate 2948, CCRF-CEM, 72 h
[7] = test system: Human immunodeficiency virus 1; experiment: Antiviral activity against INI-resistant HIV1 isolate 11845 harboring integrase G140S/Q148H mutant infected in GFP-positive human CEM cells expressing CD4+,CXCR4 and CCR5 after 3 days; type: functional, organism-based; conditions: Human immunodeficiency virus 1, isolate 11845, CCRF-CEM, 72 h
[8] = test system: Human immunodeficiency virus 1; experiment: Antiviral activity against maraviroc-resistant HIV1 BAL R5 harboring envelop V3 A19T/L20F/T22A/E25D/126V mutant infected in GFP-positive human CEM cells expressing CD4+,CXCR4 and CCR5 after 3 days; type: functional, organism-based; conditions: ccrf-cem
[9] = Cytotoxicity against GFP-positive human CEM cells expressing CD4+,CXCR4 and CCR5 assessed as cell viability at 16 uM after 24 hrs by Guava viacount assay; type: cell-based, CCRF-CEM; conditions: read-out: Activity
Summary of the method: (§3)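 Uninfected CEM-GXR cells were incubated 24 h with serial dilutions from 62.5 nM to 16 μM final. Viability was read by Guava ViaCount (dye permeability staining with forward scatter gating) as % viable cells. Three independent experiments.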

[10] = Cytotoxicity against GFP-positive human CEM cells expressing CD4+,CXCR4 and CCR5 assessed as cell viability at 8 uM after 24 hrs by Guava viacount assay; type: cell-based, CCRF-CEM; conditions: read-out: Activity; summary of the method: as §3
[11] = Cytotoxicity against GFP-positive human CEM cells expressing CD4+,CXCR4 and CCR5 assessed as cell viability at 4 uM after 24 hrs by Guava viacount assay; type: cell-based, CCRF-CEM; conditions: read-out: Activity; summary of the method: as §3
[12] = Cytotoxicity against GFP-positive human CEM cells expressing CD4+,CXCR4 and CCR5 assessed as cell viability at 1 uM after 24 hrs by Guava viacount assay; type: cell-based, CCRF-CEM; conditions: read-out: Activity; summary of the method: as §3
[13] = Cytotoxicity against GFP-positive human CEM cells expressing CD4+,CXCR4 and CCR5 assessed as cell viability at after 24 hrs by Guava viacount assay; type: cell-based, CCRF-CEM; summary of the method: as §2
[14] = test system: Human immunodeficiency virus 1; experiment: Antiviral activity against HIV1 3B infected in GFP-positive human CEM cells expressing CD4+,CXCR4 and CCR5 assessed as number of infected cells at 1 uM after 3 days; type: functional, CCRF-CEM
Summary of the method: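 CEM-GXR cells (CD4+ T-cell line, Tat-driven LTR-GFP reporter) infected by coculture with 1% HIV-1IIIB-infected cells. Serial dilutions 62.5 nM–16 μM added at inoculation. GFP-positive (infected) cells counted 3 days post-infection. Three independent experiments.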

[15] = Therapeutic index, ratio of CC50 for GFP-positive human CEM cells expressing CD4+,CXCR4 and CCR5 to EC50 for HIV1 3B infected in GFP-positive human CEM cells expressing CD4+,CXCR4 and CCR5; type: cell-based, CCRF-CEM; conditions: read-out: TI
Summary of the method: (§4)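 Reporter CEM-GXR T cells (Tat-driven LTR-GFP cassette; RPMI-1640, 10% FCS, penicillin-streptomycin) were infected by coculture with 1% HIV-infected GFP-positive cells. Compound in DMSO was added after inoculation. Infected cells were counted by flow cytometry for GFP at day 3, and EC50 was taken from nonlinear regression. CC50 came from Guava ViaCount viability after 24 h at 0.5–100 μM. Index = CC50/EC50.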

[16] = Therapeutic index, ratio of CC50 for GFP-positive human CEM cells expressing CD4+,CXCR4 and CCR5 to EC50 for HIV1 97USSN54 infected in GFP-positive human CEM cells expressing CD4+,CXCR4 and CCR5; type: cell-based, CCRF-CEM; conditions: read-out: TI; summary of the method: as §4
[17] = Therapeutic index, ratio of CC50 for GFP-positive human CEM cells expressing CD4+,CXCR4 and CCR5 to EC50 for […] HIV1 E00443 reverse transcriptase D67N/K70R/Y115F/Q151M/M184V/K219Q mutant infected in GFP-positive human CEM cells expressing CD4+,CXCR4 and CCR5; type: cell-based; conditions: ccrf-cem, read-out: TI
[18] = Therapeutic index, ratio of CC50 for GFP-positive human CEM cells expressing CD4+,CXCR4 and CCR5 to EC50 for HIV1 isolate 2948 harboring protease G48V/L90M mutant infected in GFP-positive human CEM cells expressing CD4+,CXCR4 and CCR5; type: cell-based; conditions: ccrf-cem, read-out: TI
[19] = Therapeutic index, ratio of CC50 for GFP-positive human CEM cells expressing CD4+,CXCR4 and CCR5 to EC50 for INI-resistant HIV1 isolate 11845 harboring integrase G140S/Q148H mutant infected in GFP-positive human CEM cells expressing CD4+,CXCR4 and CCR5; type: cell-based; conditions: ccrf-cem, read-out: TI
[20] = Therapeutic index, ratio of CC50 for GFP-positive human CEM cells expressing CD4+,CXCR4 and CCR5 to EC50 for maraviroc-resistant HIV1 BAL R5 harboring envelop V3 A19T/L20F/T22A/E25D/126V mutant infected in GFP-positive human CEM cells expressing CD4+,CXCR4 and CCR5; type: cell-based; conditions: ccrf-cem, read-out: TI

Row | Compound | antiviral activity call (active/inactive) [1] | EC50 [3] [nM] | viability at 24 h, 16 µM [9] [%] | viability at 24 h, 8 µM [10] [%] | viability at 24 h, 4 µM [11] [%] | viability at 24 h, 1 µM [12] [%] | Activity [14] [%] | other results
1 | Cn1ccc(=O)c(C(=O)Nc2nsc3ccc([N+](=O)[O-])cc23)c1 | Active | 600 | 78.7 | 80.9 | 81.5 | 89.6 | 18.4 | EC50 [2]: 900 nM; viability at 24 h, 100 µM [4]: 68.8%; EC50 [5]: 1300 nM; EC50 [6]: 1400 nM; EC50 [7]: 1500 nM; EC50 [8]: 900 nM; CC50 at 24 h [13]: > 100000 nM; selectivity ratio [15]: > 166; selectivity ratio [16]: > 111; selectivity ratio [17]: > 77; selectivity ratio [18]: > 71; selectivity ratio [19]: > 66; selectivity ratio [20]: > 111
2 | COc1cc(C(=O)Nc2nsc3ccc([N+](=O)[O-])cc23)ccn1 | Active | – | – | – | – | – | – | –
3 | Cc1c2ccnc(Cl)c2cc2c3cn(C)ccc-3nc12 | – | – | 11.9 | 19.9 | 33.2 | 85.5 | 17.7 | –
4 | COCCOc1cc(=O)n(C)cc1C(=O)Nc1nsc2ccc([N+](=O)[O-])cc12 | Active | – | – | – | – | – | – | –
5 | COCCOc1ccncc1C(=O)Nc1nsc2ccc([N+](=O)[O-])cc12 | Active | – | – | – | – | – | – | –
6 | Nc1nc(=O)n([C@@H]2CS[C@H](CO)O2)cc1F [EMTRICITABINE] | – | 40 | – | – | – | – | – | –
